Compounds with a hit are over-represented: about 1.4% of the library has one in this group of screens.
NR1D1 modulator: Rev-erb alpha (human) modulation. P20393. Rev-erbα–FITC-DNA binding, fluorescence polarization, 90 min. activity, % at 10 µM. 370,000 tested, 0.79% active;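 active means activity above about 14%, limit read from the data; passing the limit was not always enough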
Target sequence (P20393 whole entry, looked up): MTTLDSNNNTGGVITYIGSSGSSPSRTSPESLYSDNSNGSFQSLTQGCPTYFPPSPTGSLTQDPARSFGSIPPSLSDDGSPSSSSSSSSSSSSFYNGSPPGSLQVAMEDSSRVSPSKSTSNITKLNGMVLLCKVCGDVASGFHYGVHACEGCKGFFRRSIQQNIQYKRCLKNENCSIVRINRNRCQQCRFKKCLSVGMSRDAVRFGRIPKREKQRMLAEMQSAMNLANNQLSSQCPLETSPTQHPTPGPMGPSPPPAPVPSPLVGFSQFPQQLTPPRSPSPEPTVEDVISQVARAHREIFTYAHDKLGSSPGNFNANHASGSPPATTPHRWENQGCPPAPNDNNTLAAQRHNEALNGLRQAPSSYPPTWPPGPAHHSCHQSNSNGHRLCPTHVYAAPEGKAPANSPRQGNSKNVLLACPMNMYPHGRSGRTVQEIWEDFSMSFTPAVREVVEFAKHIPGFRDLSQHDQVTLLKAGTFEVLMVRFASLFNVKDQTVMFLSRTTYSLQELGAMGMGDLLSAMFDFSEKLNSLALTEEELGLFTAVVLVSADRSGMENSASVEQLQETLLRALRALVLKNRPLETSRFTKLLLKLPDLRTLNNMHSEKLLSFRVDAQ
NR2E3 ag-1: activates human photoreceptor nuclear receptor NR2E3; Q9Y5X4; GST-NR2E3/biotin-RetCOR TR-FRET, 1536-well; inhibition of corepressor binding, % at 4.78 µM; 320,000 tested, 0.12% active;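 active means percent inhibition above the cutoff of mean plus 3 SD of all tested compounds, set per screening campaign, cut at about 20% in these data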
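Material: NR2E3–RetCOR corepressor complex / Incubation: Compound–protein incubation for 5 h at 4 °C / Dosing: compound at 4.8 µM, single dose / Detection: time-resolved FRET / Benchmarks: high control biotin, low control 0.6% DMSO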
NR2E3 ag-2: human photoreceptor-specific nuclear receptor agonism. inhibition of corepressor binding, % at 3.98 µM. Q9Y5X4. 360,000 tested, 0.35% active. CHO-S Gal4-NCOR/VP16-NR2E3 two-hybrid, luciferase;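 active means inhibition above the mean of all tested compounds plus 3 SD, cut at about 70% in these data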;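 further: higher means lower luciferase signal from less NR2E3 corepressor binding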
PG9 binder: PG9 antibody binding by small molecule; TR-FRET gp120-PG9 antibody binding; inhibition, % at 6.7 µM; 360,000 tested, 0.43% active; AID 624416; in the data active means inhibition above about 8.5%
NR2E3 ag conf: NR2E3 agonism confirmed in two-hybrid assay; shares compounds with NR2E3 ag-2; CHO-S mammalian two-hybrid NR2E3-NCOR, luciferase luminescence; inhibition, % at 3.98 µM; 2,300 tested, 51% active; AID 624378;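 active means average inhibition above a cutoff equal to the mean inhibition of all tested compounds plus one SD, cut at about 70% in these data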
VP16 counter: counter-screen for NR2E3 agonists: GAL4-VP16 reporter inhibitors; CHO-S GAL4-VP16 luciferase reporter, luminescence; shares compounds with NR2E3 ag-2; inhibition, % at 3.98 µM; 2,300 tested, 29% active;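 active means mean inhibition above a cutoff equal to the average over all tested compounds plus one standard deviation, cut at about 70% in these data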;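 further: luciferase from a UAS reporter driven by GAL4-VP16 transactivation; higher means less reporter light so more repression of VP16 activity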
Large screens that a line does not name were inactive (follow-up assays come after a bar, where shown).

Cc1ccc(Cc2c(-c3ccc(Br)cc3)nc3ccc(Cl)cn23)cc1	none (no result: NR2E3 ag-1)
Nc1nc(SCC(=O)Nc2ccc3c(c2)CCC3)n[nH]1	none
Cc1ccc(C2=NS(=O)(=O)N(C)C(C(=O)Nc3ccc4c(c3)OCO4)=C2)cc1	none | NR2E3 ag conf inactive | VP16 counter inactive
CCc1ccc(CNC(=O)c2cc3c(C)nc4ccccc4c3o2)cc1	NR2E3 ag-2 94 | NR2E3 ag conf 95 | VP16 counter 87
O=C(C1=C(O)C(=O)N(CCN2CCOCC2)C1c1ccco1)c1cc2ccccc2o1 (centres undefined)	none
O=[N+]([O-])c1ccc(N2CCN(C(=S)Nc3ccc(F)cc3F)CC2)cc1	NR2E3 ag-2 74 | NR2E3 ag conf 73 | VP16 counter inactive
N#C/C(=N\Nc1ccc(Cl)cc1)C(=O)c1ccccc1	NR2E3 ag-2 98.9 | NR2E3 ag conf 100.4 | VP16 counter 91.5
Cc1cccc(NC(=S)N/N=C(\c2ccccc2)C(C)C)c1	none | NR2E3 ag conf inactive | VP16 counter inactive
O=C(Cn1ncn2c(cc3ccccc32)c1=O)NCCC1=CCCCC1	none
COC(=O)c1ccc(C2C(C(=O)c3ccc(C)o3)=C(O)C(=O)N2c2cc(C)on2)cc1 (centres undefined)	none
Cc1ccc([C@@H]2CC=C(C(=O)O)[C@H](c3ccc(Br)cc3)N2S(=O)(=O)c2ccccc2C)cc1	none (no result: NR2E3 ag-1) | NR2E3 ag conf inactive | VP16 counter inactive
Fc1cccc(CSc2ccc3nnc(-c4cccnc4)n3n2)c1	none
N#CC(C#N)=C(Nc1ccc(F)cc1)SCc1cccc(F)c1	NR2E3 ag-2 81.0 | NR2E3 ag conf 88.7 | VP16 counter 87.5
COc1ccc(N=C2SC(C(=O)Nc3ccc(C(=O)O)cc3)CC(=O)N2Cc2cccs2)cc1 (centres undefined)	none
O=C1CCN(S(=O)(=O)c2ccccc2)CCN1CCOCc1ccc(C(F)(F)F)cc1	none
COc1ccc2cc(/C=N/NC(=O)c3ccc(CN(c4ccc(C)c(C)c4)S(C)(=O)=O)cc3)c(Cl)nc2c1	none
Cc1nc(SCC(=O)Nc2cc(C)on2)c2c(=O)n(C)c(=O)n(C)c2n1	none
Fc1cccc(CNc2ncnc3cc(Cl)ccc23)c1F	NR2E3 ag-2 83 | NR2E3 ag conf inactive | VP16 counter inactive
Clc1ccc(SCc2cc(N3CCOCC3)nc(-c3ccccn3)n2)cc1	NR2E3 ag-2 94.5 | NR2E3 ag conf inactive | VP16 counter inactive
CC(C)c1cccc(-c2csc(C(C)(O)c3ccncc3)n2)c1 (centres undefined)	NR2E3 ag-2 85.4 (no result: NR2E3 ag-1) | NR2E3 ag conf 93.5 | VP16 counter 79.7
O=C(Cn1cnc2ccccc21)Nc1ccc2c(c1)OCCCO2	none | NR2E3 ag conf inactive | VP16 counter inactive
O=C(NNC(=O)c1ccc(Br)s1)c1cccc(S(=O)(=O)N2CCCC2)c1	none
COc1ccc(-c2ccc(C(=O)NCc3ccc(F)c(F)c3)c3occc23)c(C)c1	none (no result: NR2E3 ag-1)
CC(C)CCNC(=O)c1cccc(S(=O)(=O)N2CCc3ccccc32)c1	none
Cc1ccc(/C=C2\SC(=S)N(CCCC(=O)Nc3ccc(O)cc3)C2=O)cc1	NR2E3 ag-2 78 | NR2E3 ag conf inactive | VP16 counter inactive
CCc1ccc(-c2cc(C(F)(F)F)n3nc(C(=O)Nc4c(C)nn(Cc5ccccc5C)c4C)cc3n2)s1	none (no result: NR1D1 modulator, PG9 binder)
COc1ccc(S(=O)(=O)N2CCOCC2)cc1NC(=O)CN1C(=O)NC2(CCCC2)C1=O	none
Cc1cc(NC2CCCCC2)nc(NCc2ccccc2)n1	NR2E3 ag-2 75.0 | NR2E3 ag conf 91.7 | VP16 counter 75.7
COc1ccc(-c2cc3c(=O)n(CC(=O)NCc4cccnc4)nc(C)n3n2)cc1	none
Cc1ccc2nc(-c3ccccc3)c(Cc3cccc(Cl)c3)n2c1	none (no result: NR2E3 ag-1)
O=C1c2cccnc2C(=O)N1CO	none
CN(Cc1cccc(Cl)c1Cl)C(=O)c1cccc(S(=O)(=O)N2CCN(Cc3ccccc3)CC2)c1	none | NR2E3 ag conf 86 | VP16 counter inactive
Cc1ccc(CN2C(=O)C3CCCN3c3ccc(C#N)cc32)cc1 (centres undefined)	none (no result: NR1D1 modulator, NR2E3 ag-2, PG9 binder)
Oc1ccc(CCNc2ncnc3ccc(Cl)cc23)cc1	NR2E3 ag-2 91.2 | NR2E3 ag conf 93.0 | VP16 counter 87.0
Cc1ccc(CCNc2ncnc(Cl)c2N)cc1	NR2E3 ag-2 78 (no result: NR2E3 ag-1) | NR2E3 ag conf 92 | VP16 counter 74
O=C(NCCNc1ccc(Cl)cc1[N+](=O)[O-])c1ccccc1F	none
Cc1c(-c2ccc(F)cc2)nc(N)c(C#N)c1-c1cccnc1	none
CCOc1ccc(-c2ccc(SCC(=O)Nc3nnc(CC)s3)nn2)cc1	none
COc1ccc(NC(=O)Cn2c(=O)n(-c3ccccc3)c(=O)c3oc4ccccc4c32)c(OC)c1	none
CCc1ccccc1NC(=O)C1CCC(=O)N(c2ccc(OC)cc2)C1c1ccc(OC)cc1 (centres undefined)	none (no result: NR2E3 ag-1, NR2E3 ag-2, PG9 binder)
N#Cc1c(-c2ccccc2)cc(-c2ccccc2)nc1SCCC(=O)O	none | NR2E3 ag conf 74.4 | VP16 counter inactive
O=C(CSc1ncnc2ccccc12)Nc1ccc2c(c1)OCCO2	none
O=C(NCC1CCCO1)C1CC(c2ccc(Cl)c(Cl)c2)=NO1 (centres undefined)	none | NR2E3 ag conf inactive | VP16 counter inactive
Cc1cc2sc3ccc(C#CC4(O)CCCCC4)cc3c(=O)c2cc1C	none | NR2E3 ag conf 86 | VP16 counter inactive
COc1ccc(C2N3CC4(C)CN2CC(C)(C3)C4)cc1OC (centres undefined)	none
COc1ccc(N/N=C(\C#N)C(N)=O)cc1	none
O=C(CSc1ccc(-c2ccc(F)cc2)nn1)N1CCCc2ccccc21	none | NR2E3 ag conf inactive | VP16 counter inactive
CCCOc1ccc(S(=O)(=O)NCc2ccc(OC)cc2)cc1	none | NR2E3 ag conf inactive | VP16 counter inactive
COc1ccc(NS(=O)(=O)c2ccc(N3CCCCC3)c(NC(=O)C(C)NC(N)=O)c2)cc1 (centres undefined)	none (no result: NR2E3 ag-1)
N#C/C(=N/Nc1ccc(OC(F)(F)F)cc1)C(N)=S	NR2E3 ag-2 93 | NR2E3 ag conf 93 | VP16 counter inactive
Cc1cc(C)c(S(=O)(=O)/N=C2\C=C(Nc3ccc(C(=O)O)cc3)C(=O)c3ccccc32)c(C)c1	NR2E3 ag-2 111.6 | NR2E3 ag conf 100.2 | VP16 counter 98.0
Cc1ccc(NC(=O)CNC(=O)c2cccc(C)c2)nc1	none | NR2E3 ag conf 75 | VP16 counter inactive
CC[C@H]1CN2CCc3cc(OC)c(OC)cc3C2C[C@@H]1C[C@H]1NCCc2cc(OC)c(OC)cc21 (some centres undefined)	NR2E3 ag-2 104 | NR2E3 ag conf 98 | VP16 counter 98
N#Cc1c(-c2ccccc2Cl)cc(C2CC2)nc1N	none
O=C(CNC(=O)c1ccc(Br)o1)NCc1ccc2c(c1)OCO2	none
Cn1c(=O)c2c(SCC(=O)Nc3ccccc3F)nc(C3CC3)nc2n(C)c1=O	none

Screening results from PubChem BioAssay.
